Screening results as filed in PubChem.
APJ antag: APJ receptor antagonism | CHO-K1 APJ beta-arrestin complementation, luminescence | inhibition, % at 20 µM | AID 2521 | actives 0.32% (n = 330,000);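 active = inhibition above about 40% at 20 µM, limit read from the data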;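 note: cells challenged with 10 nM apelin-13 agonist together with compound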
APJ ag: agonists of human APJ apelin receptor. P35414. CHO-K1 APJ PathHunter beta-arrestin, luminescence; 0% DMSO wells, 100% apelin. activation, % at 20 µM. actives 0.11% (n = 330,000). AID 2520;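 active = activation more than six SD over the plate average, tested at 20 µM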
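Assay system: CHO-K1 cells stably expressing ProLink-tagged human APJ and arrestin–beta-gal acceptor. Compound dosing: 20 µM single point, 1% DMSO. Times: 16-18 h seeding, 90 min dark compound exposure, 60 min detection. Detection: beta-gal luminescence. Evaluation: APJ–arrestin association signal. Controls: negative DMSO alone, positive Apelin-13 at 10 nM.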
CCR6 antag: antagonists of human CCR6 receptor | CHO-K1 CCR6 PathHunter beta-arrestin, luminescence, CCL20-stimulated | inhibition, % at 20 µM | actives 0.49% (n = 340,000);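 active = compounds whose inhibition of the agonist-driven luminescence signal at 20 µM reaches about 50%, limit read from the data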;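 note: cells stimulated with CCL20 at 14 nM final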
CXCR6 inh: inhibitors of human CXCR6 receptor | AID 602244 | actives 0.36% (n = 360,000) | O00574 | CHO-K1 PathHunter CXCR6 beta-arrestin, luminescence | inhibition, % at 20 µM; in the data active = inhibition above about 34%, passing the limit was not always enough;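 note: antagonist mode with CXCL16 agonist at 10 nM final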
m5-HT2A agonist: activates the mouse 5-HT2A serotonin receptor; P35363; activation, % at 7.6 µM; AID 624169; CHO-K1 mHTR2A beta-arrestin complementation, luminescence; percent of 30 µM serotonin response; actives 0.66% (n = 360,000);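 active = activation above a run cutoff, the mean activation of all tested compounds plus 3 SD, cut at about 14% in these data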
EBI2 antag: EBI2 (human) antagonism. P32249. actives 0.81% (n = 360,000). inhibition, % at 5 µM. EBI2 beta-arrestin recruitment, luminescence, 7a,25-OHC stimulated; in the data active = inhibition above about 38%;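 note: enzyme fragment complementation signal reports receptor beta-arrestin coupling in cells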
Target sequence (P32249 whole entry, looked up, the tested form may be a part): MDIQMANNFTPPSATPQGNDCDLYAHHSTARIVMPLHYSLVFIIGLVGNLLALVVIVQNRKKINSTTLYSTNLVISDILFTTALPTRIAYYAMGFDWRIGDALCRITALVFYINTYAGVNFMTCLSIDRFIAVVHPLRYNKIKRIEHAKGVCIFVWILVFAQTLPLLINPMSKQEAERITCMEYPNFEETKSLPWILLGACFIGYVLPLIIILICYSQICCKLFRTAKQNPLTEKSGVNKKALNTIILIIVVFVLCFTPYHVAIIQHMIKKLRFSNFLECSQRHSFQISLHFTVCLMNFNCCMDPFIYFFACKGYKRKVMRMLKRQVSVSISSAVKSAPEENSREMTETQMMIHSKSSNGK
Each line names hits and unclear results; the compound was inactive in the other large screens. The list is not random: actives were taken first. Their share in the collection is about 2.1%.

CCN(CC)c1ccc(/C=C2/SC(=O)N(C(C)C)C2=O)o1	EBI2 antag 42 (no result: APJ antag, APJ ag)
CC1CCN(C(=O)c2ccc3c(c2NCCO)C(=O)c2ccccc2C3=O)CC1	EBI2 antag 46.0
O=c1ccc(OCCOc2ccccc2)nn1-c1ccccc1	none
COc1ccccc1CNC(=O)C(=O)NCC1OCCCN1S(=O)(=O)c1cccs1 (stereo not given)	m5-HT2A agonist 17
CCCCNc1c(-c2ccc(SC(C)CC)c(OC)c2)nc2ccc(C)cn12 (stereo not given)	EBI2 antag 55
CC1(C)C2CCC(C2)C1(C)NC(=O)CN1CCN(Cc2ccccc2)CC1 (stereo not given)	none
COc1ccc(C(=O)/C=C/C(=O)N(CC(=O)NC2CCCCC2)Cc2ccc(F)cc2)c(O)c1	CCR6 antag 98, CXCR6 inh 60 (no result: APJ antag, APJ ag)
CCCCOc1ccc(OC(=O)c2cccnc2)cc1	none
Cc1ccc(C(=O)CNc2ccc(C)cc2C)cc1	CCR6 antag 78.5
O=[N+]([O-])c1ccc(Cl)cc1C=NNc1ccccn1	none (no result: APJ antag, APJ ag)
O=C1NC(Cc2ccc(O)cc2)c2nc3cc(F)c(F)cc3c(=O)n2-c2cc3ccccc3cc21 (stereo not given)	none (no result: APJ antag, APJ ag, CCR6 antag)
COc1ccc(/C=C2\SC(N)=NC2=O)cc1	none
CCOC(=O)N1CCC(Nc2c([N+](=O)[O-])cc(C(=O)O)cc2[N+](=O)[O-])CC1	none
CN(C)S(=O)(=O)c1ccc(C(=O)NCCSc2ccccc2)cc1	none
C[C@@H](NC(=O)c1ncn(Cc2ccccc2)c1C(=O)N[C@H](C)c1ccccc1)c1ccccc1	EBI2 antag 47.6
COc1ccc(N/C=C(\C#N)S(=O)(=O)c2ccc(OC)cc2)cc1	none
Cc1cc(N2CCN(C)CC2)ccc1NC(=O)c1c2c(nc3ccccc13)CCN(Cc1ccccc1)C2	APJ ag 16
CCCC1CCC(C(=O)Nn2c(C)nc3ccccc3c2=O)CC1 (stereo not given)	none
CS(=O)(=O)c1nc(-c2ccc(Br)cc2)cc(-c2ccccc2)c1C#N	EBI2 antag 81
S=C(NCCc1c[nH]c2ccccc12)NC1CC1	none
Nc1nc(N)nc(-c2cccc(Cl)c2)n1	none
C/C(=N\NC(=O)C(O)c1ccccc1)c1cccnc1 (stereo not given)	none
CC(CCc1ccccn1)C(=O)C(C)CCc1ccccn1 (stereo not given)	none (no result: APJ antag, APJ ag)
Cc1ccccc1S(=O)(=O)N1[C@@H](c2ccc(Br)cc2)C(C(=O)O)=CC[C@H]1c1ccc(Cl)cc1	m5-HT2A agonist 22
Cc1ccc(CCNc2ccc3ccccc3c2)cn1	none
O=C(C(Cc1ccccc1)N1C(=O)C2C3C=CC(C3)C2C1=O)N1CCCCC1 (stereo not given)	CCR6 antag 108.1
COc1ccc(-n2nc(C(=O)NCC(=O)N3CCCC(C)C3)c3ccccc3c2=O)cc1 (stereo not given)	none
CCCn1c(CCC(=O)O)nc2cc(S(N)(=O)=O)ccc21	none
O=C(COC(=O)c1ccc(OC(F)F)cc1)Nc1cccc(S(=O)(=O)NC2=NCCC2)c1	none
O=c1c2ccccc2nc(-c2ccccc2Cl)n1O	none
COc1cc(Br)cc(/C=C/c2ccc3cccc(O)c3n2)c1OC	none
CC(=O)OCCNC(=O)c1cc2ccccc2oc1=O	none
CCOC(=O)N1CCN(C(=O)c2ccc(OC)cc2)CC1	none
CCN(C(=O)c1cccc(S(=O)(=O)N2CCc3ccccc32)c1)C1CCS(=O)(=O)C1 (stereo not given)	none
FC(F)(F)c1nnc(-c2ccccc2)nc1Oc1ccc(Cl)cc1Cl	CCR6 antag 56
CCOc1ccc(NC(=O)CN(C)C(=O)CSCc2cccc(C)c2)cc1OCC	none
CCN(CC)c1ccc(/C=C2\CCC(/C=C(\C#N)C(=O)Nc3ccccc3F)=C2N2CCOCC2)cc1	CCR6 antag 91.2 (no result: APJ antag, APJ ag)
CNC(=O)c1c(NC(=O)c2nc3ccccc3s2)sc2c1CCC2	CXCR6 inh 40 (no result: CCR6 antag)
CCOC(=O)CSC1=NC(=O)/C(=C/c2ccc(OC)cc2)S1	CCR6 antag 54.0
CNC(=S)N1N=C(c2ccc(C)cc2)CC1c1ccc(N(C)C)cc1 (stereo not given)	EBI2 antag 86.7
CCOC(=O)N1CCN(C(=O)c2ccc3c(c2)sc2nc(-c4ccc(OC)cc4)cn23)CC1	none
S=C(NCc1ccccn1)Nc1ccc(Br)cc1Cl	none
NC(=O)c1nsc(C(=O)N(Cc2ccco2)C(C(=O)NCc2ccc(F)cc2)c2ccc(O)cc2)c1N (stereo not given)	none
O=C(O)c1ccc(/C=C2/SC(=S)N(Cc3ccccc3)C2=O)cc1	none (no result: APJ antag, APJ ag)
COC(=O)c1ccccc1NC(=O)CSCC(=O)Nc1ccccc1	m5-HT2A agonist 18
O=C(COC(=O)c1cc(S(=O)(=O)N2CCCCC2)ccc1N1CCOCC1)c1ccc(Cl)cc1	none
Cc1cccc(Cl)c1NC(=O)N1CCCN(c2nc3ccc(Cl)cc3s2)CC1	none
COC(=O)c1ccc2c(=O)n(CCCCCC(=O)N3CCN(c4ccccc4)CC3)c(=O)[nH]c2c1	APJ ag 38
O=C1OC2(c3ccccc31)c1cc(I)c(O)c(I)c1Oc1c2cc(I)c(O)c1I	APJ antag 46 (no result: CCR6 antag, CXCR6 inh, m5-HT2A agonist, EBI2 antag)
N#CC(C#N)=C(N)/C(C#N)=C/c1cc(O)c(O)c(O)c1	APJ antag 57, CCR6 antag 70, CXCR6 inh 55
Cc1ccc2ccc(C(Nc3cccc(C(F)(F)F)c3)c3cccnc3)c(O)c2n1 (stereo not given)	CCR6 antag 53, CXCR6 inh 40
S=C(NNc1ccnc2cc(Cl)ccc12)Nc1ccc(Cl)cc1Cl	CCR6 antag 54.4
c1ccc(Nc2nc(-c3ccccc3)ns2)cc1	EBI2 antag 46
COc1cc(/C=C(\C#N)c2nc3ccc(C)cc3[nH]2)cc([N+](=O)[O-])c1O	CCR6 antag 51 (no result: APJ antag, APJ ag)
O=C(OCn1ncc(Cl)c(Cl)c1=O)c1ccccc1Cl	EBI2 antag 51 (no result: APJ antag, APJ ag)
COc1ccc(C(=O)NC(=S)Nc2ccccc2N2CCCCC2)cc1[N+](=O)[O-]	CCR6 antag 71.8
CCn1c2ccccc2c2nnc(SCc3ccccc3)nc21	none
O=C(C=Cc1ccccc1)CC(c1ccccc1)N1CCOCC1 (stereo not given)	EBI2 antag 48.0 (no result: APJ antag, APJ ag)
O=C1CSC(=Nc2ccccc2Cl)N1	none
Cc1ccc(C)c(Nc2ccc(C(=O)NCCc3ccccc3)cn2)c1	none
CCc1cccc(C)c1NC(=O)CN(C)C1=NS(=O)(=O)c2ccccc21	none
